The values below come from ChEMBL document CHEMBL1145213, “Lipopolysaccharide sequestrants: structural correlates of activity and toxicity in novel acylhomospermines” (J Med Chem, 2005).

One may read the IC50 as the concentration that gives 50% inhibition. What is called Kd is the equilibrium constant for the complex coming apart. The low end stands for tighter binding, the high end for weaker binding.

For experiment [1], the system named is Lipopolysaccharide (LPS). The experiment in a line: Effective dose required for binding to lipopolysaccharide using Fluorescence Displacement Assay. A digest of the protocol:
(§1)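 BODIPY-TR-cadaverine displacement from LPS. Compounds from 5 mM DMSO stocks were serially diluted two-fold in 50 mM Tris pH 7.4 down to 0.596 nM final. An LPS/probe mixture was added and end-point fluorescence was read at 620 nm; probe de-quenching reports binding. ED50 was computed from displacement curves, with polymyxin B as the reference on every plate.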

A short description of experiment [2]: In vitro inhibitory concentration required to inhibit LPS-induced nitric oxide production in J774A.1 cells. It counts as functional, cell-based. Conditions: Mus musculus, J774.A1. A digest of the protocol:
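Murine J774A.1 macrophages were plated at ~10^5/ml and stimulated with 10 ng/ml LPS. Serially diluted compounds were added at the same time, with polymyxin B as reference, and cells were incubated for 16 h. Nitrite in the supernatant was measured by Griess reaction (15 min, room temperature, dark; A535) against a sodium nitrite standard curve. IC50 was taken from dose-response. Viability was checked in parallel by XTT.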

The species named for another experiment is Homo sapiens. Nature of the experiment: Inhibitory concentration required to inhibit LPS-induced TNF-alpha production in ex vivo human whole blood assay. In kind it is functional, organism-based. A digest of the protocol: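 Fresh EDTA-anticoagulated whole blood from healthy volunteers was mixed with an equal volume of 20 ng/ml E. coli O111:B4 LPS plus graded compound concentrations diluted in saline and incubated for 4 h. TNF-α was quantified by a multiplexed flow-cytometric cytokine bead array against recombinant cytokine standards. IC50 was derived from dose-response.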

Experiment [3] concerns Lipopolysaccharide (LPS). The experiment in a line: Effective dose required for binding to lipopolysaccharide using Fluorescence Displacement Assay; Range is ~1-2 uM. The gist of the method:
as §1

Experiment [4] relates to Mus musculus. Nature of the experiment: Protection of LPS-induced lethality in mice sensitized by D-galactosamine was determined after 200 ug administered ip at 2 hour and activity expressed as dead/total (4/5). In kind it is functional.
For experiment [5], the system named is Mus musculus. Nature of the experiment: Protection of LPS-induced lethality in mice was determined after administration of 100 ug and activity expressed as dead/total (0/5). In kind it is functional.
In experiment [6] the test system is Mus musculus. The experiment in a line: Protection of LPS-induced lethality in mice was determined after administration of 0 ug and activity expressed as dead/total (5/5). In kind it is functional.
In experiment [7] the target is Lipopolysaccharide (LPS). Nature of the experiment: Dissociation constant against lipopolysaccharide. The gist of the method: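 Isothermal titration calorimetry at 37 °C in 50 mM Tris pH 7.4, ligand and LPS in the same buffer. E. coli O111:B4 LPS was titrated in 35 injections at 360 s intervals into the cell holding the acylhomospermine, with stirring at 310 rpm. Controls injected LPS into buffer. KD was obtained from fitting the binding isotherm.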

Experiment [8] has as its system Mus musculus. Nature of the experiment: Protection of LPS-induced lethality in mice sensitized by D-galactosamine was determined after 200 ug administered ip at 1 hour and activity expressed as dead/total (5/5). In kind it is functional.
For experiment [9], the system named is Mus musculus. Nature of the experiment: Protection of LPS-induced lethality in mice sensitized by D-galactosamine was determined after 200 ug administered ip at -6 hour and activity expressed as dead/total (1/5). It counts as functional.
Experiment [10] has as its system Mus musculus. The experiment in a line: Protection of LPS-induced lethality in mice was determined after administration of 10 ug and activity expressed as dead/total (5/5). It counts as functional.
For experiment [11], the system named is Mus musculus. Nature of the experiment: Protection of LPS-induced lethality in mice was determined after administration of 50 ug and activity expressed as dead/total (2/5). In kind it is functional.
The test system of experiment [12] is Mus musculus. Nature of the experiment: Protection of LPS-induced lethality in mice sensitized by D-galactosamine was determined after 200 ug administered ip at 0 hour and activity expressed as dead/total (0/5). In kind it is functional.
The subject of experiment [13] is Mus musculus. Nature of the experiment: Protection of LPS-induced lethality in mice sensitized by D-galactosamine was determined after 200 ug administered ip at -2 hour and activity expressed as dead/total (0/5). It counts as functional.
Experiment [14] concerns Mus musculus. Nature of the experiment: Protection of LPS-induced lethality in mice sensitized by D-galactosamine was determined after 200 ug administered ip at -4 hour and activity expressed as dead/total (1/5). In kind it is functional.
The subject of experiment [15] is Mus musculus. The experiment in a line: Protection of LPS-induced lethality in mice was determined after administration of 200 ug and activity expressed as dead/total (0/5). In kind it is functional.
For experiment [16], the system named is Mus musculus. The experiment in a line: Protection of LPS-induced lethality in mice was determined after administration of 50 ug and activity expressed as dead/total (4/5). It counts as functional.
Experiment [17] has as its system Mus musculus. The experiment in a line: Protection of LPS-induced lethality in mice was determined after administration of 200 ug and activity expressed as dead/total (1/5). In kind it is functional.
The test system of experiment [18] is Mus musculus. Nature of the experiment: Protection of LPS-induced lethality in mice was determined after administration of 100 ug and activity expressed as dead/total (2/5). It counts as functional.
The subject of experiment [19] is Mus musculus. The experiment in a line: Protection of LPS-induced lethality in mice was determined after administration of 500 ug and activity expressed as dead/total (4/5). It counts as functional.
Experiment [20] relates to Mus musculus. The experiment in a line: Protection of LPS-induced lethality in mice was determined after administration of 100 ug and activity expressed as dead/total (4/5). In kind it is functional.
The subject of experiment [21] is Mus musculus. Nature of the experiment: Protection of LPS-induced lethality in mice was determined after administration of 50 ug and activity expressed as dead/total (5/5). In kind it is functional.

In the experiment on Lipopolysaccharide (LPS) [1], `CCCCCCCCCCCCCCC(=O)NCCCNCCCNCCCCNCCCNCCCNC(=O)CCCCCCCCCCCCCC` came in with an ED50 of 8.67 µM. Further, the IC50 in [2] came out at 10.1 µM; in the experiment listed under Homo sapiens, 63.1 µM.
The corresponding values for `CCCCCCCCCCCCCCCCC(=O)NCCCNCCCNCCCCNCCCNCCCNC(=O)CCCCCCCCCCCCCCCC` are 52.5 µM, 14.2 µM and 37.1 µM.
Take `CCCCCCCCCCCCCCC(=O)NCCCN(CCCN(CCCCN(CCCNC(=O)OC(C)(C)C)C(=O)OC(C)(C)C)C(=O)OC(C)(C)C)C(=O)OC(C)(C)C`: the ED50 in the experiment on Lipopolysaccharide (LPS) [3] is < 2 µM.
As to `CC(C)(C)OC(=O)NCCCN(CCCCN(CCCN(CCCN)C(=O)OC(C)(C)C)C(=O)OC(C)(C)C)C(=O)OC(C)(C)C`, the ED50 with Lipopolysaccharide (LPS) [3] is < 2 µM.
For POLYMYXIN B, in the experiment with Lipopolysaccharide (LPS) [1], the ED50 stood at 1.2 µM.
Take `CCCCCCCCCC(=O)NCCCNCCCNCCCCNCCCNCCCNC(=O)CCCCCCCCC`: the ED50 in the experiment on Lipopolysaccharide (LPS) [1] was 0.76 µM. Further, the IC50 in experiment [2] was determined as 1.47 µM; in the experiment filed under Homo sapiens, 10 µM.
As for `CCCCCCCCCCCCCCCCC(=O)NCCCNCCCNCCCCNCCCN`, the Dead in the experiment on Mus musculus [4] is reported as 4; in the experiment with Mus musculus [5] it was 0; in the experiment on Mus musculus [6] it was 5; in the experiment with Mus musculus [8], 5; in the experiment on Mus musculus [9], 1; with Mus musculus [10], 5. The Dead with Mus musculus [11] came to 2; in the experiment on Mus musculus [12], 0; in the experiment on Mus musculus [13] it was 0; in the experiment on Mus musculus [14] it was 1; in the experiment with Mus musculus [15] it was 0. In the experiment with Lipopolysaccharide (LPS) [1], the ED50 came out at 1.37 µM. Besides, the Kd at Lipopolysaccharide (LPS) [7] amounted to 1.21 µM. Besides, the IC50 in experiment [2] came out at 4.22 µM; in the experiment filed under Homo sapiens, 1.91 µM.
Turning to `CCCCCCCCCCCCCCCCC(=O)NCCCN(CCCN(CCCCN(CCCNC(=O)OC(C)(C)C)C(=O)OC(C)(C)C)C(=O)OC(C)(C)C)C(=O)OC(C)(C)C`, the ED50 with Lipopolysaccharide (LPS) [3] was < 2 µM.
As to `CCCCCCCCC(=O)NCCCNCCCNCCCCNCCCN`, the ED50 in the experiment on Lipopolysaccharide (LPS) [1] was 0.92 µM. The half-inhibitory concentration (IC50) in experiment [2] was determined as 52.5 µM; in the experiment filed under Homo sapiens, 31.1 µM.
Turning to `CCCCCCCCCCCC(=O)NCCCNCCCNCCCCNCCCNCCCNC(=O)CCCCCCCCCCC`, the Dead with Mus musculus [16] is recorded as 4; in the experiment on Mus musculus [17], 1; in the experiment with Mus musculus [18], 2; in the experiment with Mus musculus [6], 5; with Mus musculus [19], 4. This molecule gave an ED50 with Lipopolysaccharide (LPS) [1] of 6.87 µM. The IC50 in experiment [2] was found to be 1.44 µM; in the experiment filed under Homo sapiens, 9.19 µM.
Take `CCCCCCCCCCCCCCCCCCC(=O)NCCCNCCCNCCCCNCCCNCCCNC(=O)CCCCCCCCCCCCCCCCCC`: the ED50 in the experiment on Lipopolysaccharide (LPS) [1] worked out at 66.7 µM. The IC50 was 13.9 µM in experiment [2] and 120 µM in the experiment listed under Homo sapiens.
The corresponding values for `CC(=O)NCCCNCCCNCCCCNCCCN` are 107 µM, 171 µM and 36.6 µM.
As to `CCCCCCCCC(=O)NCCCN(CCCN(CCCCN(CCCNC(=O)OC(C)(C)C)C(=O)OC(C)(C)C)C(=O)OC(C)(C)C)C(=O)OC(C)(C)C`, the ED50 in the experiment on Lipopolysaccharide (LPS) [3] was < 2 µM.
Molecule `CCCCCCCCCCCCCCCCCCC(=O)NCCCNCCCNCCCCNCCCN` came in with an ED50 in the experiment on Lipopolysaccharide (LPS) [1] of 2.44 µM. Further, the 50% inhibitory concentration (IC50) in experiment [2] was determined as 4.35 µM; in the experiment listed under Homo sapiens, 2.31 µM.
For the molecule `CCCCCCCCC(=O)NCCCNCCCNCCCCNCCCNCCCNC(=O)CCCCCCCC`, the Dead with Mus musculus [17] turned out to be 1; in the experiment on Mus musculus [6] it was 5; with Mus musculus [20] it was 4; in the experiment with Mus musculus [10], 5; in the experiment on Mus musculus [21], 5. Besides, the ED50 in the experiment on Lipopolysaccharide (LPS) [1] is 0.33 µM. The IC50 was found to be 2.05 µM in experiment [2] and 4.88 µM in the experiment listed under Homo sapiens.
Consider `CCCCCCCCCCCCCCC(=O)NCCCNCCCNCCCCNCCCN`, for which the ED50 in the experiment with Lipopolysaccharide (LPS) [1] was 1.35 µM. Further, the IC50 in experiment [2] was 3.69 µM; in the experiment filed under Homo sapiens, 2.27 µM.
Take `CCCCCCCCCC(=O)NCCCNCCCNCCCCNCCCN`: in the experiment with Lipopolysaccharide (LPS) [1], the ED50 worked out at 1.08 µM. In addition, the IC50 in experiment [2] is 23.5 µM; in the experiment filed under Homo sapiens, 16.5 µM.
For the molecule `CCCCCCCCCC(=O)NCCCN(CCCN(CCCCN(CCCNC(=O)OC(C)(C)C)C(=O)OC(C)(C)C)C(=O)OC(C)(C)C)C(=O)OC(C)(C)C`, the ED50 in the experiment with Lipopolysaccharide (LPS) [3] is < 2 µM.
Same read-out and setting: then `CCCCCCCCCCCCCCCCCCC(=O)NCCCN(CCCN(CCCCN(CCCNC(=O)OC(C)(C)C)C(=O)OC(C)(C)C)C(=O)OC(C)(C)C)C(=O)OC(C)(C)C`, with < 2 µM.
Same read-out and setting: with `CC(=O)NCCCN(CCCN(CCCCN(CCCNC(=O)OC(C)(C)C)C(=O)OC(C)(C)C)C(=O)OC(C)(C)C)C(=O)OC(C)(C)C` the figure was < 2 µM; with `NCCCNCCCCNCCCN`, < 2 µM.
